Laboratory results reported in ChEMBL document CHEMBL1122917, “Vinblastin-23-oyl amino acid derivatives: chemistry, physicochemical data, toxicity, and antitumor activities against P388 and L1210 leukemias” (J Med Chem, 1985).

How the values were obtained:
Mus musculus [1] = experiment: Percent increase in life span at dose 6 mg/kg/day in 7 mice implanted with P388 leukemia cell line for 1,8,15 schedule days from Exp-2; format: functional
Mus musculus [2] = experiment: Number of survivors on 30th day at dose 6 mg/kg/day in 10 mice implanted with P388 leukemia cell line; 1/10; format: functional
Mus musculus [3] = experiment: Number of survivors of DBA2 mice on 30th day after inoculation with L1210 leukemia cell line intravenously at a dose of 10 mg/kg/day; 0/10; format: functional; details: route intravenous
Mus musculus [4] = experiment: Number of survivors on 60th day at dose 4 mg/kg/day in 7 mice implanted with P388 leukemia cell line for 1,8,15 acheduled days form Exp-1; 0/10; format: functional
Mus musculus [5] = experiment: Number of survivors on 60th day at dose 11 mg/kg/day in 10 mice implanted with P388 leukemia cell line; 0/10; format: functional
Mus musculus [6] = experiment: Percent increase in life span at dose 11 mg/kg/day in 10 mice implanted with P388 leukemia cell line; format: functional
In short: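 Female DBA2 mice inoculated iv on day 0 with 10^4 P388 cells; single iv treatment on day 1 with drug as sulfate salt in physiological saline. Survival followed; %ILS from all deaths and survivors as (T/C × 100) − 100, maximal MST 30 days; survivors counted on days 30 and 60. Most experiments confirmed three times.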

Mus musculus [7] = experiment: Number of survivors on 60th day at dose 20 mg/kg/day in 10 mice implanted with P388 leukemia cell line; 0/10; format: functional
Mus musculus [8] = experiment: Number of survivors on 30th day at dose 60 mg/kg/day in 10 mice implanted with P388 leukemia cell line; 8/10; format: functional
Mus musculus [9] = experiment: Percent increase in life span at dose 60 mg/kg/day in 10 mice implanted with P388 leukemia cell line for 1st schedule day; format: functional
Mus musculus [10] = experiment: Number of survivors on 30th day at dose 56 mg/kg/day in 10 mice implanted with P388 leukemia cell line; 4/10; format: functional
Mus musculus [11] = experiment: Number of survivors on 60th day at dose 75 mg/kg/day in 7 mice implanted with P388 leukemia cell line for 1,8,15 scheduled days in Exp-1; 6/10; format: functional
Mus musculus [12] = experiment: Percent increase in life span of DBA2 mice after inoculation with L1210 leukemia intravenously at a dose of 58 mg/kg per day; format: functional; details: route intravenous
Mus musculus [13] = experiment: Number of survivors on 60th day at dose 55 mg/kg/day in 10 mice implanted with P388 leukemia cell line for 1st scheduled day; 6/10; format: functional
Mus musculus [14] = experiment: Percent increase in life span of DBA2 mice after inoculation with L1210 leukemia intravenously at a dose of 70 mg/kg per day; format: functional; details: route intravenous
In short: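 Female DBA2 mice inoculated iv on day 0 with 10^4 L1210 cells; drugs given iv as sulfate salts in physiological saline, mostly once on day 1. %ILS from all deaths and survivors as (T/C × 100) − 100; survivors scored on days 30 and 60.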

Mus musculus [15] = experiment: Number of survivors on 60th day at dose 50 mg/kg/day in 10 mice implanted with P388 leukemia cell line; 5/10; format: functional
Mus musculus [16] = experiment: Percent increase in life span at dose 55 mg/kg/day in 10 mice implanted with P388 leukemia cell line for 1,5,9 schedule days; format: functional
Mus musculus [17] = experiment: Number of survivors of DBA2 mice on 60th day after inoculation with L1210 leukemia cell line intravenously at a dose of 55 mg/kg/day; 0/10; format: functional; details: route intravenous
Mus musculus [18] = experiment: Number of survivors on 60th day at dose 75 mg/kg/day in 7 mice implanted with P388 leukemia cell line for 1,8,15 scheduled days in Exp-2; 2/10; format: functional
Mus musculus [19] = experiment: Number of survivors on 60th day at dose 60 mg/kg/day in 10 mice implanted with P388 leukemia cell line; 3/10; format: functional
Mus musculus [20] = experiment: Percent increase in life span at dose 3 mg/kg/day in 10 mice implanted with P388 leukemia cell line; 0/10; format: functional
Mus musculus [21] = experiment: Number of survivors on 30th day at dose 3 mg/kg/day in 10 mice implanted with P388 leukemia cell line; 0/10; format: functional
Mus musculus [22] = experiment: Number of survivors of DBA2 mice on 60th day after inoculation with L1210 leukemia cell line intraperitoneally at a dose of 0.30 mg/kg/day; 0/10; format: functional; details: route intraperitoneal
Mus musculus [23] = experiment: Number of survivors on 30th day at dose 2.5 mg/kg/day in 10 mice implanted with P388 leukemia cell line; 0/10; format: functional
Mus musculus [24] = experiment: Number of survivors on 60th day at dose 2 mg/kg/day in 10 mice implanted with P388 leukemia cell line for 1st scheduled day; 0/10; format: functional
Mus musculus [25] = experiment: Percent increase in life span of BDF1 mice after inoculation with P388 leukemia cells intraperitoneally at a dose of 0.30 mg/kg per day for 1-9 scheduled days; details: P388, ip
Mus musculus [26] = experiment: Number of survivors on 60th day at dose 3 mg/kg/day in 10 mice implanted with P388 leukemia cell line; 0/9; format: functional
Mus musculus [27] = experiment: Number of survivors on 30th day at dose 3 mg/kg/day in 9 mice implanted with P388 leukemia cell line; 0/10; format: functional
Mus musculus [28] = experiment: Number of survivors of DBA2 mice on 60th day after inoculation with L1210 leukemia cell line intravenously at a dose of 2 mg/kg/day; 0/10; format: functional; details: route intravenous
Mus musculus [29] = experiment: Percent increase in life span of BDF1 mice after inoculation with P388 leukemia intraperitoneally at a dose of 2.7 mg/kg per day; details: P388, ip
Mus musculus [30] = experiment: Number of survivors of DBA2 mice on 30th day after inoculation with L1210 leukemia cell line intravenously at a dose of 6.5 mg/kg/day; 0/10; format: functional; details: route intravenous
Mus musculus [31] = experiment: Number of survivors on 60th day at dose 1.5 mg/kg/day in 10 mice implanted with P388 leukemia cell line; 0/10; format: functional
Mus musculus [32] = experiment: Number of survivors on 60th day at dose 0.5 mg/kg/day in 10 mice implanted with P388 leukemia cell line; 0/10; format: functional
Mus musculus [33] = experiment: Percent increase in life span of BDF1 mice after inoculation with P388 leukemia intraperitoneally at a dose of 1 mg/kg per day; details: P388, ip
Mus musculus [34] = experiment: Percent increase in life span at dose 0.5 mg/kg/day in 10 mice implanted with P388 leukemia cell line; format: functional
Mus musculus [35] = experiment: Number of survivors of DBA2 mice on 60th day after inoculation with L1210 leukemia cell line intraperitoneally at a dose of 1 mg/kg/day; 0/10; format: functional; details: route intraperitoneal
Mus musculus [36] = experiment: Number of survivors of DBA2 mice on 60th day after inoculation with L1210 leukemia cell line intravenously at a dose of 3.5 mg/kg/day; 0/10; format: functional; details: route intravenous
Mus musculus [37] = experiment: Percent increase in life span of DBA2 mice after inoculation with L1210 leukemia intravenously at a dose of 2 mg/kg per day; format: functional; details: route intravenous
Mus musculus [38] = experiment: Number of survivors of DBA2 mice on 60th day after inoculation with L1210 leukemia cell line intravenously at a dose of 4.5 mg/kg/day; 0/10; format: functional; details: route intravenous

`CCOC(=O)[C@@H](NC(=O)[C@@]1(O)[C@H](O)[C@]2(CC)C=CCN3CC[C@@]4(c5cc([C@@]6(C(=O)OC)C[C@H]7C[N@](CCc8c6[nH]c6ccccc86)C[C@](O)(CC)C7)c(OC)cc5N(C)[C@@]14C)[C@@H]32)[C@@H](C)CC` gave an ILS at 6 mg/kg/day (Mus musculus [1]) of 200%, a Survivors (Mus musculus [2]) of 1 and a Survivors (Mus musculus [3]) of 0.

`CC[C@]1(O)C[C@@H]2CN(CCc3c([nH]c4ccccc34)[C@@](C(=O)OC)(c3cc4c(cc3OC)N(C)[C@H]3[C@@](O)(C(=O)OC)[C@H](OC(C)=O)[C@]5(CC)C=CCN6CC[C@]43[C@@H]65)C2)C1` [VINBLASTINE] showed a Survivors (Mus musculus [4]) of 0, a Survivors (Mus musculus [5]) of 0 and an ILS at 11 mg/kg/day (Mus musculus [6]) of -40%.

`CCOC(=O)[C@H](Cc1c[nH]c2ccccc12)NC(=O)[C@@]1(O)[C@H](O)[C@]2(CC)C=CCN3CC[C@@]4(c5cc([C@@]6(C(=O)OC)C[C@H]7C[N@](CCc8c6[nH]c6ccccc86)C[C@](O)(CC)C7)c(OC)cc5N(C)[C@@]14C)[C@@H]32` was tested, and the Survivors (Mus musculus [7]) was 0, the Survivors (Mus musculus [8]) was 8 and the ILS at 60 mg/kg/day (Mus musculus [9]) was > 224%. For the same compound, the Survivors (Mus musculus [10]) was 4, the Survivors (Mus musculus [11]) was 6 and the ILS at 58 mg/kg/day (Mus musculus [12]) was 48.7%. The Survivors (Mus musculus [13]) was 6, the ILS at 70 mg/kg/day (Mus musculus [14]) was 61.8% and the Survivors (Mus musculus [15]) was 5. For the same compound, the ILS at 55 mg/kg/day (Mus musculus [16]) was > 426%, the Survivors (Mus musculus [17]) was 0 and the Survivors (Mus musculus [18]) was 2. For the same compound, the Survivors (Mus musculus [19]) was 3.

Work on `CC[C@]1(O)C[C@@H]2CN(CCc3c([nH]c4ccccc34)[C@@](C(=O)OC)(c3cc4c(cc3OC)N(C)[C@H]3[C@@](O)(C(N)=O)[C@H](O)[C@]5(CC)C=CCN6CC[C@]43[C@@H]65)C2)C1` [VINDESINE] yielded an ILS at 3 mg/kg/day (Mus musculus [20]) of 49.2%, a Survivors (Mus musculus [21]) of 0 and a Survivors (Mus musculus [22]) of 0. It also gave a Survivors (Mus musculus [23]) of 0, a Survivors (Mus musculus [24]) of 0 and an ILS at 0.3 mg/kg/day (Mus musculus [25]) of 95%. The Survivors (Mus musculus [26]) was 0 and the Survivors (Mus musculus [27]) was 0.

`CC[C@]1(O)C[C@H]2CN(CCc3c([nH]c4ccccc34)[C@@](C(=O)OC)(c3cc4c(cc3OC)N(C=O)[C@H]3[C@@](O)(C(=O)OC)[C@H](OC(C)=O)[C@]5(CC)C=CCN6CC[C@]43[C@@H]65)C2)C1` [VINCRISTINE] was tested, and the Survivors (Mus musculus [28]) was 0, the ILS at 2.7 mg/kg/day (Mus musculus [29]) was 64% and the Survivors (Mus musculus [30]) was 0. It also gave a Survivors (Mus musculus [31]) of 0, a Survivors (Mus musculus [32]) of 0 and an ILS at 1 mg/kg/day (Mus musculus [33]) of 47%. For the same compound, the ILS at 0.5 mg/kg/day (Mus musculus [34]) was 4%, the Survivors (Mus musculus [35]) was 0 and the Survivors (Mus musculus [36]) was 0. For the same compound, the ILS at 2 mg/kg/day (Mus musculus [37]) was 16% and the Survivors (Mus musculus [38]) was 0.
